Source: ChEMBL document CHEMBL3734652, “Pyrrolo[3,4-c]pyridine-1,3(2H)-diones: A Novel Antimycobacterial Class Targeting Mycobacterial Respiration” (J Med Chem, 2015)
Values after ≈ are worked out from the molar mass of the structure shown.

Experiments:
[1] = system: Mycobacterium tuberculosis; assay: Antimicrobial activity against Mycobacterium tuberculosis H37RvMA under GAST/Fe medium assessed as growth inhibition after 14 days by alamar blue assay; assay type: functional; settings: 336 h
Summary of the method: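 Broth microdilution in GAST/Fe medium against fully virulent Mtb H37RvMa or its derived strains (cytochrome bd oxidase deletion ΔcydKO; qcrB Ala317Thr point mutant). Plates were incubated 14 days, growth was read by Alamar Blue, and MIC90 was taken as the potency value.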

[2] = Metabolic stability in mouse liver microsomes assessed as residual compound at 0.1 uM after 30 mins by LC-MS/MS method in presence or absence of NADPH; assay type: ADME; settings: read-out: Stability
Vero = assay: Cytotoxicity against African green monkey Vero cells assessed as cell viability by MTT assay; assay type: cell-based; settings: Chlorocebus sabaeus
Summary of the method: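 VERO kidney epithelial cells from African green monkey were exposed to compounds at concentrations up to 100 μM, and IC₅₀ was reported.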

Plasma [3] = assay: Drug metabolism in C57/BL6 mouse plasma assessed as formation of 7-Amino-2-benzyl-4-methyl-1,3-dioxo-2,3-dihydro-1H-pyrrolo-[3,4-c]pyridine-6-carboxamide by LC-MS analysis; assay type: ADME, cell-free
Plasma [4] = assay: Drug metabolism in C57/BL6 mouse plasma assessed as formation of 7-Amino-2-benzyl-4-methyl-1,3-dioxo-2,3-dihydro-1H-pyrrolo-[3,4-c]pyridine-6-carboxylic Acid by LC-MS analysis; assay type: ADME, cell-free
Plasma [5] = assay: Drug metabolism in C57/BL6 mouse plasma assessed as formation of 7-Amino-2-benzyl-N-cyano-4-methyl-1,3-dioxo-2,3-dihydro-1Hpyrrolo[3,4-c]pyridine-6-carboxamide by LC-MS analysis; assay type: ADME, cell-free
[6] = Metabolic stability in rat liver microsomes assessed as residual compound at 0.1 uM after 30 mins by LC-MS/MS method in presence or absence of NADPH; assay type: ADME; settings: read-out: Stability
[7] = Metabolic stability in human liver microsomes assessed as residual compound at 0.1 uM after 30 mins by LC-MS/MS method in presence or absence of NADPH; assay type: ADME; settings: read-out: Stability
[8] = Kinetic solubility in FaSSIF at pH 6.5 after 2 hours at 25 degC by shake flask method; assay type: physicochemical; settings: read-out: Kinetic_solubility
Liver [9] = assay: Drug metabolism in BALB/c mouse liver microsomes assessed as formation of 7-Amino-2-benzyl-4-methyl-1,3-dioxo-2,3-dihydro-1H-pyrrolo-[3,4-c]pyridine-6-carboxylic Acid at 10 uM after 1 hr by LC-MS analysis; assay type: ADME
Liver [10] = assay: Drug metabolism in BALB/c mouse liver microsomes assessed as formation of 7-Amino-2-benzyl-4-methyl-1,3-dioxo-2,3-dihydro-1H-pyrrolo-[3,4-c]pyridine-6-carboxamide at 10 uM after 1 hr by LC-MS analysis; assay type: ADME
Liver [11] = assay: Drug metabolism in BALB/c mouse liver microsomes assessed as formation of 7-Amino-2-benzyl-N-cyano-4-methyl-1,3-dioxo-2,3-dihydro-1Hpyrrolo[3,4-c]pyridine-6-carboxamide at 10 uM after 1 hr by LC-MS analysis; assay type: ADME
[12] = Metabolic stability in human liver S9 fractions assessed as residual compound at 0.1 uM after 40 mins by LC-MS/MS method in presence or absence of NADPH; assay type: ADME; settings: read-out: Stability
[13] = Cmax in anesthetized C57/BL6 mouse at 5 mg/kg, iv by LC-MS method; assay type: ADME, organism-based; set-up: dose 5 mg/kg, route intravenous; settings: in vivo
Summary of the method: (§1)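 C57/BL6 mice were given a single dose of 5 mg/kg iv or 20 mg/kg po. Each dose was tested alone and co-dosed with aminobenzotriazole, a nonspecific cytochrome P450 inhibitor. Plasma exposure was followed, and each parameter is the mean of three animals.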

[14] = Tmax in C57/BL6 mouse at 20 mg/kg, po by LC-MS method; assay type: ADME, organism-based; settings: in vivo; summary of the method: as §1
[15] = Apparent half-life in anesthetized C57/BL6 mouse at 5 mg/kg, iv by LC-MS method; assay type: ADME, organism-based; settings: in vivo, read-out: t1/2(app) (converted); summary of the method: as §1
[16] = AUC (0 to infinity) in anesthetized C57/BL6 mouse at 5 mg/kg, iv by LC-MS method; assay type: ADME, organism-based; set-up: dose 5 mg/kg, route intravenous, time infinity; settings: in vivo; summary of the method: as §1
[17] = Apparent half-life in C57/BL6 mouse at 20 mg/kg, po co-administered with amino-benzotriazole by LC-MS method; assay type: ADME, organism-based; settings: in vivo, read-out: t1/2(app) (converted); summary of the method: as §1
[18] = Apparent half-life in C57/BL6 mouse at 20 mg/kg, po by LC-MS method; assay type: ADME, organism-based; settings: in vivo, read-out: t1/2(app) (converted); summary of the method: as §1
[19] = system: Mycobacterium tuberculosis; assay: Antimicrobial activity against clinical isolates of Mycobacterium tuberculosis SAWC 3385 Cas1/Delhi under 7H9 medium assessed as growth inhibition after 14 days by alamar blue assay; assay type: functional; settings: 336 h
[20] = Plasma protein binding in human at 5 uM preincubated for 1 hr by LC-MS/MS method; assay type: ADME, cell-free; settings: read-out: PPB (converted)
[21] = Cmax in C57/BL6 mouse at 20 mg/kg, po by LC-MS method; assay type: ADME, organism-based; set-up: dose 20 mg/kg, route oral; settings: in vivo; summary of the method: as §1
Mus musculus = assay: Ratio of AUC (0 to infinity) in C57/BL6 mouse at 20 mg/kg, po co-administered with amino-benzotriazole to AUC (0 to infinity) in C57/BL6 mouse at 20 mg/kg, po without co-administration of amino-benzotriazole; assay type: ADME, organism-based; settings: in vivo
[22] = Tmax in anesthetized C57/BL6 mouse at 5 mg/kg, iv co-administered with amino-benzotriazole by LC-MS method; assay type: ADME, organism-based; settings: in vivo; summary of the method: as §1
[23] = system: Mycobacterium tuberculosis; assay: Antimicrobial activity against clinical isolates of Mycobacterium tuberculosis SAWC 3906 Atyp-beijing under 7H9 medium assessed as growth inhibition after 14 days by alamar blue assay; assay type: functional; settings: 336 h
[24] = Intrinsic clearance in mouse liver microsomes assessed per mg of protein at 0.1 uM by LC-MS/MS method in presence or absence of NADPH; assay type: ADME
[25] = Apparent half-life in anesthetized C57/BL6 mouse at 5 mg/kg, iv co-administered with amino-benzotriazole by LC-MS method; assay type: ADME, organism-based; settings: in vivo, read-out: t1/2(app) (converted); summary of the method: as §1
[26] = system: Mycobacterium tuberculosis; assay: Antimicrobial activity against GFP expressing recombinant Mycobacterium tuberculosis H37RvMA under 7H9 medium assessed as growth inhibition after 14 days by broth microdilution method; assay type: functional; settings: 336 h
[27] = Total clearance in anesthetized C57/BL6 mouse at 5 mg/kg, iv co-administered with amino-benzotriazole by LC-MS method; assay type: ADME, organism-based; settings: in vivo; summary of the method: as §1
[28] = system: Mycobacterium tuberculosis; assay: Antimicrobial activity against clinical isolates of Mycobacterium tuberculosis SAWC 3933 LCC under 7H9 medium assessed as growth inhibition after 14 days by alamar blue assay; assay type: functional; settings: 336 h
[29] = Volume of distribution in anesthetized C57/BL6 mouse at 5 mg/kg, iv by LC-MS method; assay type: ADME, organism-based; settings: in vivo; summary of the method: as §1
[30] = Cmax in C57/BL6 mouse at 20 mg/kg, po co-administered with amino-benzotriazole by LC-MS method; assay type: ADME, organism-based; set-up: dose 20 mg/kg, route oral; settings: in vivo; summary of the method: as §1
[31] = Tmax in anesthetized C57/BL6 mouse at 5 mg/kg, iv by LC-MS method; assay type: ADME, organism-based; settings: in vivo; summary of the method: as §1
[32] = Total clearance in anesthetized C57/BL6 mouse at 5 mg/kg, iv by LC-MS method; assay type: ADME, organism-based; settings: in vivo; summary of the method: as §1
Liver microsome [33] = assay: Intrinsic clearance in human liver microsomes assessed per mg of protein at 0.1 uM by LC-MS/MS method in presence or absence of NADPH; assay type: ADME
[34] = AUC (0 to infinity) in C57/BL6 mouse at 20 mg/kg, po co-administered with amino-benzotriazole by LC-MS method; assay type: ADME, organism-based; set-up: dose 20 mg/kg, route oral, time infinity; settings: in vivo; summary of the method: as §1
Liver microsome [35] = assay: Intrinsic clearance in rat liver microsomes assessed per mg of protein at 0.1 uM by LC-MS/MS method in presence or absence of NADPH; assay type: ADME
[36] = Tmax in C57/BL6 mouse at 20 mg/kg, po co-administered with amino-benzotriazole by LC-MS method; assay type: ADME, organism-based; settings: in vivo; summary of the method: as §1
[37] = Cmax in anesthetized C57/BL6 mouse at 5 mg/kg, iv co-administered with amino-benzotriazole by LC-MS method; assay type: ADME, organism-based; set-up: dose 5 mg/kg, route intravenous; settings: in vivo; summary of the method: as §1
[38] = Half life in human plasma at 0.1 uM by LC-MS/MS method; assay type: ADME, cell-free
[39] = Oral bioavailability in C57/BL6 mouse at 20 mg/kg co-administered with amino-benzotriazole by LC-MS method; assay type: ADME, organism-based; settings: in vivo; summary of the method: as §1
[40] = Oral bioavailability in C57/BL6 mouse at 20 mg/kg by LC-MS method; assay type: ADME, organism-based; settings: in vivo; summary of the method: as §1
[41] = Octanol-phosphate buffer partition coefficient, log D of the compound at 100 uM at pH 7.4 after 3 hrs by shake flask method; assay type: physicochemical
[42] = Ratio of Cmax in C57/BL6 mouse at 20 mg/kg, po co-administered with amino-benzotriazole to MIC90 for Mycobacterium tuberculosis H37RvMA in GAST/Fe medium
[43] = AUC (0 to infinity) in anesthetized C57/BL6 mouse at 5 mg/kg, iv co-administered with amino-benzotriazole by LC-MS method; assay type: ADME, organism-based; set-up: dose 5 mg/kg, route intravenous, time infinity; settings: in vivo; summary of the method: as §1
[44] = system: Mycobacterium tuberculosis; assay: Antimicrobial activity against GFP expressing recombinant Mycobacterium tuberculosis H37RvMA under GAST/Fe medium assessed as growth inhibition after 14 days by broth microdilution method; assay type: functional; settings: 336 h
[45] = Volume of distribution in anesthetized C57/BL6 mouse at 5 mg/kg, iv co-administered with amino-benzotriazole by LC-MS method; assay type: ADME, organism-based; settings: in vivo; summary of the method: as §1
[46] = system: Mycobacterium tuberculosis; assay: Antimicrobial activity against clinical isolates of Mycobacterium tuberculosis SAWC 2371 Haarlem under 7H9 medium assessed as growth inhibition after 14 days by alamar blue assay; assay type: functional; settings: 336 h
[47] = AUC (0 to infinity) in C57/BL6 mouse at 20 mg/kg, po by LC-MS method; assay type: ADME, organism-based; set-up: dose 20 mg/kg, route oral, time infinity; settings: in vivo; summary of the method: as §1

Cc1noc(-c2nc(C)c3c(c2N)C(=O)N(Cc2ccccc2)C3=O)n1
MIC90 [1]: 0.625 µM (≈ 0.218 µg/mL) | remaining at 0.5 h, 0.1 µM [2]: 98% | IC50 (Vero): > 100 µM | Drug metabolism (Plasma [3]): metabolite_detected | Drug metabolism (Plasma [4]): metabolite_detected | Drug metabolism (Plasma [5]): metabolite_detected | remaining at 0.5 h, 0.1 µM [6]: 100% | remaining at 0.5 h, 0.1 µM [7]: 57% | solubility kinetic at 2 h [8]: < 5 µM | Drug metabolism (Liver [9]): metabolite_detected | Drug metabolism (Liver [10]): metabolite_detected | Drug metabolism (Liver [11]): metabolite_detected

Cc1noc(-c2nc(C)c3c(c2N)C(=O)N(Cc2cccc(Cl)c2)C3=O)n1
MIC90 [1]: < 0.156 µM | remaining at 40 min, 0.1 µM [12]: 97% | Cmax [13]: 622 nM | Tmax [14]: 1 h | half-life [15]: 421 min | AUC(0-inf) [16]: 1.27 µM·h | IC50 (Vero): > 100 µM | half-life [17]: 203 min | half-life [18]: 131 min | MIC90 [19]: 0.6 µM (≈ 0.23 µg/mL) | fraction unbound at 1 h, 5 µM [20]: 0.033 | Cmax [21]: 33 nM | Ratio AUC (Mus musculus): 10 | Tmax [22]: 10.2 min | MIC90 [23]: 0.15 µM (≈ 0.0576 µg/mL) | CLint [24]: < 11.6 µL/min/mg | half-life [25]: 439 min | MIC90 [26]: > 20 µM | clearance [27]: 94.5 mL/min/kg | MIC90 [28]: 0.15 µM (≈ 0.0576 µg/mL) | Vd [29]: 104 L/kg | Cmax [30]: 167 nM | solubility kinetic at 2 h [8]: 72 µM (≈ 27.6 µg/mL) | Tmax [31]: 10.2 min | clearance [32]: 171 mL/min/kg | CLint (Liver microsome [33]): < 11.6 µL/min/mg | AUC(0-inf) [34]: 1.33 µM·h | CLint (Liver microsome [35]): < 11.6 µL/min/mg | Tmax [36]: 30 min | Cmax [37]: 1530 nM | half-life at 0.1 µM [38]: 62 min | bioavailability [39]: 26% | bioavailability [40]: 2% | logD at 3 h, 100 µM [41]: 3.34 | Ratio [42]: 2 | AUC(0-inf) [43]: 2.65 µM·h | MIC90 [44]: 0.065 µM | Vd [45]: 53.1 L/kg | MIC90 [46]: 0.6 µM (≈ 0.23 µg/mL) | AUC(0-inf) [47]: 0.133 µM·h
